Data: ChEMBL document CHEMBL1123170, “Drug design via pharmacophore identification. Dopaminergic activity of 3H-benz[e]indol-8-amines and their mode of interaction with the dopamine receptor” (1986)
Calls of active or inactive are those of the source. No cut-off for these calls is given here.

How the values were obtained:
[1] = tested on: Rattus norvegicus; experiment: Contralateral turning characteristic was measured in rat at 5 po mg/kg dose; assay type: functional
How it was run: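 Male Sprague-Dawley rats with unilateral 6-OHDA lesions of the nigrostriatal pathway, in groups of 4-5, were reused at intervals of at least 1 week. After dosing, each rat was placed straight into a rotometer and recorded continuously until rotation ceased. Result is total contralateral turns, mean ± SEM. Doses refer to the base.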

[2] = tested on: Rattus norvegicus; experiment: Compound was evaluated for its ability to induce locomotion in rats rendered akinetic by bilateral anterolateral hyphalamic injection of 6-OHDA at 10 Po mg/kg dose after sc administration; assay type: functional
How it was run: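 Male Sprague-Dawley rats with bilateral 6-OHDA lesions of the anterolateral hypothalamus were tested 4 days after lesioning, dosed, and placed in an open field. Ambulation (all four limbs placed in one square = one score) was counted over six 2-min periods within 2 h. Result is the cumulative ambulation score, mean ± SEM. Doses refer to the base.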

[3] = tested on: Mus musculus; experiment: Compound was tested for its ability to antagonize the catalepsy produced in mice after sc administration; assay type: functional
How it was run: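 Male Swiss albino mice (21-25 g), groups of 10-12. Reserpine 5 mg/kg ip given 17 h before sc test drug. Catalepsy checked before dosing and at 0.5, 1, 2, 3.5 and 5 h: mouse placed on a rubber stopper (5 cm diameter, 2.5 cm high) for 3 min; staying on counts as cataleptic. Quantal ED50 = dose reversing catalepsy in 50% of mice.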

[4] = tested on: Rattus norvegicus; experiment: Effect of pretreatment with alpha-MPT on the rotational behavior induced by the compound (5 mg/kg, sc) in rats with 6-OHDA induced lesions (indicates that it acted directly on DA receptors); assay type: functional
[5] = tested on: Rattus norvegicus; experiment: Ability to induce locomotion in rats rendered akinetic by bilateral anterolateral hyphalamic injection of 6-OHDA at 2.5 mg/kg dose after sc administration; assay type: functional; conditions: route subcutaneous
How it was run: (§1)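 Male Sprague-Dawley rats with 6-OHDA lesions of the anterolateral hypothalamus on both sides; tested 4 days after lesioning. Compound given sc, then rats placed in an open field. Ambulation recorded in 2-min periods across 2 h; one score = all four limbs placed in one square. Readout is the cumulative ambulation score (mean ± SEM).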

[6] = tested on: Rattus norvegicus; experiment: Contralateral turning characteristic of dopamine agonist was measured in rat at 10 Po mg/kg dose; assay type: functional
How it was run: (§2)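 Male Sprague-Dawley rats with unilateral 6-OHDA nigrostriatal lesions, groups of 4-5, reused at least 1 week apart. Dosed po or sc as stated, placed at once in a rotometer, and rotation recorded continuously until it stopped. Readout is total contralateral turns (mean ± SEM). Doses given as base.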

[7] = tested on: Rattus norvegicus; experiment: Contralateral turning characteristic of dopamine agonist was measured in rat at 10 Sc mg/kg dose; assay type: functional; how it was run: as §2
[8] = tested on: Rattus norvegicus; experiment: Compound was evaluated for its ability to induce locomotion in rats rendered akinetic by bilateral anterolateral hyphalamic injection of 6-OHDA at 2.5 mg/kg dose after sc administration; assay type: functional; conditions: route subcutaneous; how it was run: as §1
[9] = biological target: Dopamine receptor (Rattus norvegicus) (UniProt P25115+P19020+P30729+P18901+P61169); experiment: Dopamine receptor agonistic activity measured as Contralateral turning characteristic was measured in rat at 2.5 Sc mg/kg dose; assay type: functional, organism-based; how it was run: as §2
[10] = tested on: Rattus norvegicus; experiment: Compound was evaluated for its ability to induce locomotion in rats rendered akinetic by bilateral anterolateral hyphalamic injection of 6-OHDA at 10 mg/kg dose after sc administration; assay type: functional; conditions: route subcutaneous; how it was run: as §1
[11] = tested on: Rattus norvegicus; experiment: Compound was evaluated for its ability to induce locomotion in rats rendered akinetic by bilateral anterolateral hyphalamic injection of 6-OHDA at 30 mg/kg dose after sc administration; I=Inactive; assay type: functional, organism-based; design: dose 30 mg/kg; how it was run: as §1

For `CC(C)C[C@H]1C(=O)N2CCC[C@H]2[C@]2(O)O[C@](NC(=O)[C@@H]3C=C4c5cccc6[nH]c(Br)c(c56)C[C@H]4N(C)C3)(C(C)C)C(=O)N12` [BROMOCRIPTINE], the Activity [1] was 1805, the Ambulation score [2] was 112 and the ED50 [3] was 2.3 mg/kg.
`CCCN(CCC)C1CCc2ccc3[nH]ccc3c2C1` (stereo not given) was tested, and the Activity [4] was 3460, the Ambulation score [5] was 287 and the ED50 [3] was 2.3 mg/kg.
Compound `CN(C)C1CCc2ccc3[nH]ccc3c2C1` (stereo not given) has an Activity [6] of 4947, an Activity [7] of 4540 and an Ambulation score [8] of 378. The ED50 [3] was 5.8 mg/kg.
For `CCCN(CCC)C1CCc2ccc3c(ccn3C)c2C1` (stereo not given), the Activity [9] was under 300, the Ambulation score [10] was under 100 and the ED50 [3] was 5 mg/kg.
For `CN(C)C1CCc2ccc3c(ccn3C)c2C1` (stereo not given), the Ambulation score [11] was “inactive” and the ED50 [3] was over 30 mg/kg.
